Experimental data taken from the M2OR odorant receptor database.

biological target: T1, OR1K1 (Homo sapiens) (UniProt Q8NGR3); details: stereoisomer not certain
T1 sequence (whole entry): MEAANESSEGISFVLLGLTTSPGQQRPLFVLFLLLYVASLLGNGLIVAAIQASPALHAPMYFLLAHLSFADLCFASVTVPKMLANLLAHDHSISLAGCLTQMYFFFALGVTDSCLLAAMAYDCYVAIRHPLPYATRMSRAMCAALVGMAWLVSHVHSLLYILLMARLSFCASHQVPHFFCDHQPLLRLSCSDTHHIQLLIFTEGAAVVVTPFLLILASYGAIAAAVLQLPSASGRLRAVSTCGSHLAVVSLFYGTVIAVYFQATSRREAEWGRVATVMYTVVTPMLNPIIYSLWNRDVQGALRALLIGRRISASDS
In short: (§1)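 Transient luciferase assays in mammalian cell lines were common, though methods varied by source. The values come from published papers and their supplementary material, with extra details from the original authors when needed. Responsive refers to a measured signal the original authors judged statistically different from baseline, and non-responsive (inactive) to the remainder.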
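Also: active if original authors judged signal statistically different from baseline.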

Odorant receptor agonist call, inactive:
CCCCCC(=O)C(C)C(C)=O (stereo not given)
CC1CCCCCCCCCCCCC(=O)C1 (stereo not given)
CC(=O)c1c(C)c([N+](=O)[O-])c(C(C)(C)C)c([N+](=O)[O-])c1C
CCCC(S)CCOC(C)=O (stereo not given)
CCCCCCC=CCCC=O
Cc1cnc(C)c(C)n1
CCC1OC(C)=C(O)C1=O (stereo not given)
CCCCCC(S)C(C)CO (stereo not given)
CC(CO)CS (stereo not given)
CC1=C(O)C(=O)OC1C (stereo not given)
CCC(S)C(C)CO (stereo not given)
CC1=NC(C)C(C)S1 (stereo not given)
CCC1OC(=O)C(O)=C1C (stereo not given)
CC1=C(O)C(=O)C(C)O1 (stereo not given)
CCCCC(S)C(C)CO (stereo not given)

biological target: T2, OR1L1 (Homo sapiens) (UniProt Q8NH94); details: stereoisomer not certain
T2 sequence (whole entry): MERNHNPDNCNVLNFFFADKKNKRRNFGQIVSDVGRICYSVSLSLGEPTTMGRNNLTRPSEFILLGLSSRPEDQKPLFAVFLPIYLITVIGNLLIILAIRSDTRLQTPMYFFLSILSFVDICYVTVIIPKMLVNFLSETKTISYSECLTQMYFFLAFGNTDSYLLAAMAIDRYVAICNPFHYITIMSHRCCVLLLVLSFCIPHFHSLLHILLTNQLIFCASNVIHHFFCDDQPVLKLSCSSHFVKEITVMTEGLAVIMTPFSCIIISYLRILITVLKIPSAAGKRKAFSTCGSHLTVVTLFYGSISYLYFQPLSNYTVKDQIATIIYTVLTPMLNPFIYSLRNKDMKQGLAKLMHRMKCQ
In short: as §1

Odorant receptor agonist call, inactive:
CCCCCC(=O)C(C)C(C)=O (stereo not given)
CC1CCCCCCCCCCCCC(=O)C1 (stereo not given)
CC(=O)c1c(C)c([N+](=O)[O-])c(C(C)(C)C)c([N+](=O)[O-])c1C
CCCCCCC=CCCC=O
CCCCCC(S)C(C)CO (stereo not given)
CC(CO)CS (stereo not given)
CCC(S)C(C)CO (stereo not given)
CCCCC(S)C(C)CO (stereo not given)

tested on: T3, OR1L1; details: stereoisomer not certain
T3 sequence (whole entry): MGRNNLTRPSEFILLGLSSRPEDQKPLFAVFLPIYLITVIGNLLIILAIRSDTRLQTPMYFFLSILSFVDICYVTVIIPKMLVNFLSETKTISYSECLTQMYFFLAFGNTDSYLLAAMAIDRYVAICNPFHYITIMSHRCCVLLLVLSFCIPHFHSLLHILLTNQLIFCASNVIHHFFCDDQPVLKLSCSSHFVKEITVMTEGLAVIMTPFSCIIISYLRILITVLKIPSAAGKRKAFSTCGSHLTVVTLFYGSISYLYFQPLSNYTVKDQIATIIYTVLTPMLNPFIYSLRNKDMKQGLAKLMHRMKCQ
In short: as §1

Odorant receptor agonist call, inactive:
CCCC(S)CCOC(C)=O (stereo not given)
Cc1cnc(C)c(C)n1
CCC1OC(C)=C(O)C1=O (stereo not given)
CC1=C(O)C(=O)OC1C (stereo not given)
CC1=NC(C)C(C)S1 (stereo not given)
CCC1OC(=O)C(O)=C1C (stereo not given)
CC1=C(O)C(=O)C(C)O1 (stereo not given)
